BaF3 parental: parental Ba/F3 viability inhibition as JAK2V617F counter-screen; CellTiter-Glo ATP luminescence; 220,000 tested, 1.1% active; AID 1486; inhibition, % at 5.6 µM;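 active means inhibition above a per-campaign cutoff, the mean inhibition of all tested compounds plus 3 SD, cut at about 27% in these data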
MT stabilizer: microtubule stabilization, imaging screen; HeLa tubulin immunostaining HCS, 24 h; share of cells brighter than vehicle mean+2SD; % tubulin-high responders, % at 10 µM; 200,000 tested, 0.83% active; AID 2205;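 active means plate Z-score above 3 for both tubulin-high and condensed-nucleus cell shares, with cell loss under 80%, at 10 µM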;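 further: anti alpha tubulin signal scored within the nucleus-defined area of each cell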
Lmaj promast: inhibitors of Leishmania major promastigote growth; Leishmania major promastigotes, resazurin fluorescence viability; inhibition, % at 10 µM; 200,000 tested, 9% active; AID 1063; in the data active means inhibition above about 50%;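 further: promastigotes grown with compound for 44 hours at 28 °C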
Ba/F3 V617F tox: loss of viability in JAK2V617F-driven Ba/F3 cells; Ba/F3 EpoR-JAK2V617F viability, ATP luminescence; inhibition, % at 5.6 µM; 220,000 tested, 1.1% active;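 active means inhibition above the campaign mean plus 3 SD over all tested compounds, cut at about 24% in these data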;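 further: cytokine-independent growth of Ba/F3 cells driven by EpoR plus mutant JAK2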
APP 5UTR inh: APP translation inhibition; SH-SY5Y APP 5'UTR-luciferase reporter, luminescence; inhibition, % at 2 µM; 190,000 tested, 0.82% active; AID 1285;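 active means inhibition above a set limit, derived from the sample mean plus 3 SD, cut at about 45% in these data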
bCat nuc transl: beta-catenin nuclear translocation modulation | HeLa beta-catenin nuclear translocation, immunofluorescence imaging | 190,000 tested, 0.3% active | nuclear translocation activity, % at 5 µM;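 active means nuclear translocation activity above 50% at 5 µM, with a well cell count of 50 or more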;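 further: per-cell ratio of nuclear to cytoplasmic median beta-catenin stain intensity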
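test system = HeLa cells, endogenous beta-catenin | dosing = single 5 µM dose plus 0.02–20 µM confirmation series | times = compound treatment 24 h, 37°C, 5% CO2 | technique = beta-catenin immunofluorescence imaging with DAPI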
Numbers stand for hits; – = inactive; · = not tested or not shown. Compounds with a hit are over-represented: about 9.6% of the library has one in this group of screens.

SMILES	BaF3 parental	MT stabilizer	Lmaj promast	Ba/F3 V617F tox	APP 5UTR inh	bCat nuc transl
Cc1nc(/C=C/c2ccccc2)[nH]c(=O)c1-c1ccccc1	–	9.2	–	–	–	–
CNC(=S)NNC(=O)c1c(C)nc2cc(C)ccn12	–	·	·	–	·	–
CC1CCC/C(=N/Nc2nc3ccccc3s2)C1 (configuration not stated)	–	–	52	–	–	–
COc1cc(/C=N/Nc2ccc(Cl)c(C(=O)O)c2)ccc1OC(=O)c1ccco1	–	–	–	–	–	–
CCN(CC)CCCn1c(=S)[nH]c2ccccc2c1=O	–	–	–	–	–	–
CC1(C)CC(=O)c2sc(N3CCCCC3)nc2C1	–	–	–	–	–	–
C=CCn1c(=O)c2c3c(sc2n2c(Nc4ccc(C(=O)OCC)cc4)nnc12)CCCC3	–	–	93.6	–	–	–
O=C(N/N=C/c1ccc[nH]1)c1sc2ccccc2c1Cl	–	–	99	–	–	–
COc1cccc(-c2nnc(NC(=O)c3ccc4ncsc4c3)o2)c1	–	–	82	–	–	–
Cc1nc(NCCc2ccccc2)c2oc3ccccc3c2n1	–	–	90.0	–	–	–
CCCCc1ccc(NC(=O)COc2ccc(C(=O)Nc3ccccc3OC)cc2)cc1	–	–	72.4	–	–	–
CN1CCC(N(C)C(=O)/C(C#N)=C/c2ccc(OC(F)F)cc2)CC1	–	·	·	–	·	–
COc1cc(C(=O)NCc2nnc(SCC(=O)Nc3nc4ccccc4s3)o2)cc(OC)c1OC	–	–	71.0	–	–	–
O=C(N/N=C/c1ccccc1Cl)c1n[nH]c2c1CCCC2	–	–	89	–	–	–
CCCCCNc1nc(NCCCO)c(C#N)c2c1CN(C)CC2	–	–	–	–	–	–
C=CCn1c(=O)c2c3c(sc2n2c(Nc4ccccc4)nnc12)CCCC3	–	–	51.6	–	–	–
COc1ccc(OCC(O)CNC(=O)Nc2cccc3ccccc23)cc1 (configuration not stated)	–	·	·	–	·	–
COc1cccc(/C=C/C(=O)c2ccc[nH]2)c1	–	–	100.2	–	–	·
CCCCN(CCCC)S(=O)(=O)c1ccc(C(=O)Nc2nnc(COC)o2)cc1	–	–	–	–	–	–
CCOC(=O)C1(Cc2ccccc2)CCCN(C2CCN(C(C)=O)CC2)C1 (configuration not stated)	–	–	79	–	–	–
CCOc1ccc(-c2cc(C(=O)NN)[nH]n2)cc1	–	–	–	–	–	·
Clc1ccc(CNC2CCCC2)c(Cl)c1	–	–	93.8	–	–	–
CCCN(CCC)S(=O)(=O)c1ccc(Cl)c([N+](=O)[O-])c1	–	–	–	–	–	–
CCOC(=O)N1CCN(C(=O)c2ccc3nc(C)sc3c2)CC1	–	–	–	–	–	–
COC(=O)c1cc2ccsc2n1Cc1cccc(F)c1	–	–	–	–	–	·
SMILES	BaF3 parental	MT stabilizer	Lmaj promast	Ba/F3 V617F tox	APP 5UTR inh	bCat nuc transl
CC(=O)c1c(C)[nH]c(C(=O)Nc2nc(-c3ccc(-c4ccccc4)cc3)cs2)c1C	–	–	96.7	–	–	·
O=C(Nc1cccc(-c2nc3ncccc3o2)c1)c1ccccc1	–	–	100	–	–	–
CCc1nnc(NC(=O)CN2CCN(c3ccc(Cl)cc3)CC2)s1	–	–	–	–	–	·
O=C(Nc1ccc(Cl)cn1)c1ccccc1[N+](=O)[O-]	–	23	–	–	–	–
COC(=O)C(C(=O)OC)c1ccc(N)cc1	–	–	–	–	–	–
O=C(CSc1ccc2c(c1)OCCO2)Nc1ccc(Br)cc1	–	–	67	–	–	–
CC1(C)CC(=O)c2cc(C(=O)N3CCCC(C)(C)C3)c(=O)n(-c3ccccc3)c2C1	–	–	83	–	–	–
COc1cc(/C=N/n2cnnc2)ccc1OCc1ccccc1	–	–	80	–	–	–
O=[N+]([O-])c1ccccc1CSc1nc2ccccc2o1	–	–	–	–	–	·
CCc1nnc(NC(=O)CSc2nnc(-c3c[nH]c4ccccc34)n2C)s1	–	–	–	–	–	–
COc1cc(C(=O)Nc2nc(-c3ccc(Cl)cc3)c(C)s2)ccc1OCC(=O)Nc1ccc(F)cc1	–	–	–	–	–	–
Cc1ccn2c(Nc3ccccc3C)c(-c3ccccn3)nc2c1	–	–	101	–	–	·
COc1ccc(NC(=O)NCCCN2CCc3ccccc3C2)cc1	–	–	–	–	–	–
CCCC(=O)Nc1cccc(S(=O)(=O)N(C)c2ccccc2)c1	–	–	67	–	–	–
CCCN1C2CCCC1CC(NC(=S)NCCCOCC)C2 (configuration not stated)	–	–	–	–	–	–
Cc1cc(OCC(=O)O/N=C(\N)c2ccccc2)ccc1Br	–	–	–	–	–	·
COc1ccc(S(=O)(=O)Nc2cc([N+](=O)[O-])ccc2OC)cc1	–	27.7	–	–	–	–
C(=C\c1ccccc1)/CN1CCN(Cc2ccc3c(c2)OCCO3)CC1	–	–	92	–	–	·
S=C(NCc1ccc2c(c1)OCO2)NC1CC1	–	–	–	–	–	–
COC(=O)[C@H](CCSC)NC(=O)Nc1cccc(Br)c1	–	·	·	–	·	–
Cc1ccc(C2(c3ccc(C)cc3)CC2C(=O)Nc2ccc([N+](=O)[O-])cc2O)cc1 (configuration not stated)	–	–	100.1	–	–	–
COc1cc(/C=N/NC(=O)c2ccc3nc[nH]c3c2)cc(OC)c1OC	–	·	·	–	·	–
O=C(Nc1nc2ccc(C(=O)N3CCCCC3)cc2s1)C1CCCCC1	–	16	–	–	–	–
Nc1nc(-c2ccccn2)nc(N)c1Cc1ccccc1F	–	–	95	–	–	–
CCOC(=O)C1CCCN(CCC(=O)Nc2ccc3c(c2)CCC3)C1 (configuration not stated)	–	–	90	–	–	–
CC(=O)c1cccc(CN2CCN(C3CCCCC3)C(CCO)C2)c1 (configuration not stated)	–	·	·	–	·	–
